Experimental data reported in ChEMBL document CHEMBL1155887, “Structure-activity relationships of 2-aryl-1H-indole inhibitors of the NorA efflux pump in Staphylococcus aureus” (2008).
Values after ≈ are worked out from the molar mass of the structure shown. Active and inactive are the calls of the source. No cut-off for these calls is given here.

Columns and labels:
[1] = tested on: Staphylococcus aureus; assay: Antibacterial activity against NorA knockout Staphylococcus aureus K1758 after 18 to 20 hrs by serial dilution method; format: functional
How it was run: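 Compound alone, without berberine: cells at 10^5 CFU/mL in broth, serial 2-fold dilutions of compound, 18–20 h at 37 °C, growth read at 600 nm. MIC is the lowest concentration giving complete growth inhibition. The testing limit was 1000 µM.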

[2] = tested on: Staphylococcus aureus; assay: Antibacterial activity against wild type Staphylococcus aureus 8325-4 after 18 to 20 hrs by serial dilution method; format: functional
How it was run: (§1)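 Compound alone, without berberine. Cells at 10^5 CFU/mL inoculated into broth and given serial 2-fold dilutions of compound. Incubated 18–20 h at 37 °C, with growth read as absorbance at 600 nm. MIC is the concentration completely inhibiting growth; testing limit 1000 µM.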

[3] = tested on: Staphylococcus aureus; assay: Antibacterial activity against Staphylococcus aureus K2378 overexpressing NorA after 18 to 20 hrs by serial dilution method; format: functional; how it was run: as §1
[4] = biological target: T1, Quinolone resistance protein NorA (Staphylococcus aureus) (UniProt P0A0J7); assay: Inhibition of NorA efflux pump in Staphylococcus aureus K2378 overexpressing NorA assessed as drug level required for two fold potentiation of berberine MIC at 1.56 to 100 ug/mL after 20 hrs by serial dilution method
T1 sequence (whole entry): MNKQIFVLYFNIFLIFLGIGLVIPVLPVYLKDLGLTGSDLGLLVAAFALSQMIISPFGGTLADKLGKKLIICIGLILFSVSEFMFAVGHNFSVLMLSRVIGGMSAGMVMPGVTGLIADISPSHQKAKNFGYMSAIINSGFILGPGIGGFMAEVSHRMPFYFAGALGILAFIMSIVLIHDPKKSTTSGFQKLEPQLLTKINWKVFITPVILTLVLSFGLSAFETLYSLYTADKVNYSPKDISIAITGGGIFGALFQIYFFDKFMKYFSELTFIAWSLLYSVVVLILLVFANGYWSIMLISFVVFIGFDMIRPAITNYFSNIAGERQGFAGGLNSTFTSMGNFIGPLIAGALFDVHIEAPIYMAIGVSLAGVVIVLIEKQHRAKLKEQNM
How it was run: (§2)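 Checkerboard of serial 2-fold dilutions of berberine chloride against inhibitor, with inhibitor at 1.56–100 µg/mL. Berberine ranges were 12.5–100 µg/mL for 8325-4 and 200–800 µg/mL for K2378. Each agent was also diluted alone. Cells at 5 10^5 CFU/mL (final), 37 °C for 20 h, read at 600 nm; OD <0.05 counted as no growth. Inhibitor MIC is the lowest concentration lowering the berberine MIC at least 2-fold.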

[5] = biological target: T1, Quinolone resistance protein NorA (Staphylococcus aureus); assay: Inhibition of NorA efflux pump in NorA knockout Staphylococcus aureus K1758 assessed as drug level required for two fold potentiation of berberine MIC at 1.56 to 100 ug/mL after 20 hrs by serial dilution method
[6] = biological target: T1, Quinolone resistance protein NorA (Staphylococcus aureus); assay: Inhibition of NorA efflux pump in wild type Staphylococcus aureus 8325-4 assessed as drug level required for two fold potentiation of berberine MIC at 1.56 to 100 ug/mL after 20 hrs by serial dilution method; how it was run: as §2
[7] = biological target: T1, Quinolone resistance protein NorA (Staphylococcus aureus); assay: Inhibition of NorA efflux pump in wild type Staphylococcus aureus 8325-4 assessed as ratio of berberine MIC in presence to absence of inhibitor
[8] = biological target: T1, Quinolone resistance protein NorA (Staphylococcus aureus); assay: Inhibition of NorA efflux pump overexpressing Staphylococcus aureus 8325-4 K2378 assessed as ratio of berberine MIC in presence to absence of inhibitor
[9] = biological target: T1, Quinolone resistance protein NorA (Staphylococcus aureus); assay: Inhibition of NorA efflux pump overexpressed in Staphylococcus aureus 1199B assessed as increase in susceptibility to ciprofloxacin at 1.5 ug/mL by serial broth microdilution method
[10] = biological target: T1, Quinolone resistance protein NorA (Staphylococcus aureus); assay: Inhibition of NorA efflux pump overexpressed Staphylococcus aureus K2361 assessed as increase in antibacterial activity of berberine at 3 ug/mL
[11] = biological target: T1, Quinolone resistance protein NorA (Staphylococcus aureus); assay: Inhibition of NorA efflux pump overexpressed Staphylococcus aureus K2361 assessed as increase in antibacterial activity of berberine at 0.8 ug/mL
[12] = tested on: Enterococcus faecalis; assay: Antibacterial activity against Enterococcus faecalis MMH594; format: functional
How it was run: (§3)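 Panel of Gram-negative and Gram-positive non-Clostridium strains, compound alone: MIC in µg/mL, with 200 µg/mL the highest concentration tested.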

[13] = tested on: Pseudomonas aeruginosa; assay: Antibacterial activity against Pseudomonas aeruginosa PA14; format: functional; how it was run: as §3
[14] = tested on: Clostridioides difficile; assay: Antibacterial activity against Clostridium difficile CD196; format: functional
How it was run: (§4)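 Clostridium difficile panel, compound alone: MIC in µg/mL, with 100 µg/mL the highest concentration tested.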

[15] = tested on: Clostridium perfringens; assay: Antibacterial activity against Clostridium perfringens; format: functional
How it was run: (§5)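 Gram-negative and Gram-positive panel, MIC in µg/mL. Highest concentration tested was 200 µg/mL for E. coli O157:H7 and 100 µg/mL for Clostridium perfringens.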

[16] = tested on: Pseudomonas aeruginosa; assay: Antibacterial activity against Pseudomonas aeruginosa PAO1; format: functional; how it was run: as §3
[17] = tested on: Escherichia coli; assay: Antibacterial activity against Escherichia coli BW-25113; format: functional; how it was run: as §3
[18] = tested on: Clostridioides difficile; assay: Antibacterial activity against Clostridium difficile VP110463; format: functional; how it was run: as §4
[19] = tested on: Clostridioides difficile; assay: Antibacterial activity against Clostridium difficile CD2001; format: functional; how it was run: as §4
[20] = tested on: Escherichia coli; assay: Antibacterial activity against Escherichia coli O157:H7; format: functional; how it was run: as §5
[21] = tested on: Escherichia coli; assay: Antibacterial activity against Escherichia coli UT189; format: functional; how it was run: as §3
[22] = tested on: Enterococcus faecalis; assay: Antibacterial activity against Enterococcus faecalis OG1RF; format: functional; how it was run: as §3
[23] = tested on: Enterococcus faecalis; assay: Antibacterial activity against Enterococcus faecalis V583; format: functional; how it was run: as §3
[24] = tested on: Salmonella typhimurium; assay: Antibacterial activity against Salmonella Typhimurium CS132; format: functional, Salmonella enterica subsp. enterica serovar Typhimurium; settings: Salmonella enterica; how it was run: as §3

SMILES	MIC [1] [µM]	MIC [2] [µM]	MIC [4]	Activity [5]	MIC [6] [µM]	also measured
COS(=O)(=O)c1ccc2[nH]c(-c3ccccc3)cc2c1	174 (≈ 50 µg/mL)	174 (≈ 50 µg/mL)	–	–	–	MIC [3]: 174 µM (≈ 50 µg/mL)
COC(=O)c1ccccc1-c1cc2cc([N+](=O)[O-])ccc2[nH]1	> 1000	> 1000	inactive	inactive	34	–
COC(=O)c1ccc2[nH]c(-c3ccccc3)cc2c1	> 1000	> 1000	–	inactive	–	Activity [4]: inactive; Activity [6]: inactive
O=[N+]([O-])c1ccc2[nH]c(-c3ccccc3)cc2c1	> 1000	> 1000	1.3 µM	–	1.3	Ratio [7]: 2; Ratio [8]: 2; fold change (FC) [9]: 4; Activity [10]: Active; MIC [5]: 0.63 µM
O=[N+]([O-])c1ccc2[nH]c(-c3cc(OCc4ccccc4)ccc3CO)cc2c1	–	–	–	–	–	fold change (FC) [11]: > 15
O=[N+]([O-])c1ccc2[nH]c(-c3ccccc3CO)cc2c1	> 1000	> 1000	47 µM	–	47	MIC [5]: 24 µM
COC(=O)c1cccc(-c2cc3ccccc3[nH]2)c1	> 1000	> 1000	10 µM	–	5	MIC [5]: 40 µM
c1ccc(-c2cc3ccccc3[nH]2)cc1 [2-PHENYL-1H-INDOLE]	> 1000	> 1000	259 µM	inactive	65	Ratio [7]: 4; Ratio [8]: 4
COc1ccc2cc3[n+](cc2c1OC)CCc1cc2c(cc1-3)OCO2 [BERBERINE CHLORIDE]	67	269	–	–	–	MIC [3]: 2150 µM
COC(=O)c1ccc(-c2cc3ccccc3[nH]2)cc1	> 1000	> 1000	40 µM	inactive	20	–
OCc1ccc(-c2cc3ccccc3[nH]2)cc1	> 1000	> 1000	45 µM	inactive	22	–
O=C(O)c1ccc2[nH]c(-c3ccccc3)cc2c1	> 1000	> 1000	–	inactive	–	Activity [4]: inactive; Activity [6]: inactive
OCc1ccc2[nH]c(-c3ccccc3)cc2c1	14 (≈ 3.13 µg/mL)	28 (≈ 6.25 µg/mL)	–	–	–	MIC [12]: > 200 µg/mL; MIC [13]: > 200 µg/mL; MIC [14]: > 100 µg/mL; MIC [15]: > 100 µg/mL; MIC [16]: > 200 µg/mL; MIC [17]: > 200 µg/mL; MIC [18]: > 100 µg/mL; MIC [19]: > 100 µg/mL; MIC [20]: > 200 µg/mL; MIC [21]: > 200 µg/mL; MIC [22]: > 200 µg/mL; MIC [3]: 28 µM (≈ 6.25 µg/mL); MIC [23]: > 200 µg/mL; MIC [24]: > 200 µg/mL
COC(=O)c1cccc(-c2cc3cc([N+](=O)[O-])ccc3[nH]2)c1	> 1000	> 1000	1 µM	–	1	MIC [5]: 0.51 µM
CCCOS(=O)(=O)c1ccc2[nH]c(-c3ccccc3)cc2c1	79.3 (≈ 25 µg/mL)	79.3 (≈ 25 µg/mL)	–	–	–	MIC [3]: 79.3 µM (≈ 25 µg/mL)
O=S(=O)(O)c1ccc2[nH]c(-c3ccccc3)cc2c1	> 1000	> 1000	–	inactive	–	Activity [4]: inactive; Activity [6]: inactive
N#Cc1ccc2[nH]c(-c3ccccc3)cc2c1	> 1000	> 1000	7.1 µM	inactive	3.6	Ratio [7]: 2; Ratio [8]: 2
NS(=O)(=O)c1ccc2[nH]c(-c3ccccc3)cc2c1	> 1000	> 1000	–	inactive	–	Activity [4]: inactive; Activity [6]: inactive
OCc1cccc(-c2cc3ccccc3[nH]2)c1	> 1000	> 1000	45 µM	inactive	45	–
COC(=O)c1ccc(-c2cc3cc([N+](=O)[O-])ccc3[nH]2)cc1	> 1000	> 1000	inactive	inactive	17	–
O=[N+]([O-])c1ccc2[nH]c(-c3ccc(CO)cc3)cc2c1	> 1000	> 1000	2 µM	–	2	MIC [5]: 5 µM
O=[N+]([O-])c1ccc2[nH]c(-c3cccc(CO)c3)cc2c1	> 1000	> 1000	9 µM	–	5	MIC [5]: 9 µM
COC(=O)c1ccccc1-c1cc2ccccc2[nH]1	> 1000	> 1000	20 µM	inactive	20	–
OCc1ccccc1-c1cc2ccccc2[nH]1	> 1000	> 1000	45 µM	inactive	45	–
